Here are results for 38 compounds from PubChem BioAssay AID492951 (Molecular Libraries Program, Specialized Chemistry Center, …, 2010).

Active and inactive are the calls of the source.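 How the source made its calls: active means inhibition above 10%; inactive means the rest.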

Hexokinase-4 (Homo sapiens), sequence (P35557 whole entry, looked up): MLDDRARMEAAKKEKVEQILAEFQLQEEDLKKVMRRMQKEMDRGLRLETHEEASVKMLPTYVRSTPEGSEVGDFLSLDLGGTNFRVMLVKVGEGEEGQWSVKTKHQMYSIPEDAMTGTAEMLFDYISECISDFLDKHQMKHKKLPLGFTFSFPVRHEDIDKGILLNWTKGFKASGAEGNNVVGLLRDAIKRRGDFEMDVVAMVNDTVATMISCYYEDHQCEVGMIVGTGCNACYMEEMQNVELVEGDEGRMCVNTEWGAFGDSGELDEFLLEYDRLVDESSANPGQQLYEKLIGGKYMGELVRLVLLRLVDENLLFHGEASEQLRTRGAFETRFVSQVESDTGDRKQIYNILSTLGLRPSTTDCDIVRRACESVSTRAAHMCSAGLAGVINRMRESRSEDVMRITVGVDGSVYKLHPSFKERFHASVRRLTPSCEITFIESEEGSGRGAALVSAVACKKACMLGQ

The target in this assay is Hexokinase-4 (Homo sapiens) (UniProt P35557). Description: human glucokinase inhibition, counter-screen for TbHK1 inhibitor project, biochemical, recombinant hGlck (AID 492951). The following applies: G6PDH-coupled NADH absorbance 340 nm, at 10 µM; hits give high values. The procedure, abridged:
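Test system: recombinant human glucokinase, G6PDH-coupled; Medium: pH 7.9 TEA buffer, MgCl2, NAD+; Also added: 20 mM glucose as reaction starter, plus 1 mM ATP; Compound dosing: single final test compound dose of 10 µM; Schedule: 10 min preincubation at room temperature; Measured by: NADH formation by absorbance at 340 nm; Repeats: triplicate.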
(In general: Counterscreens check selectivity or assay interference.)
By inhibition is commonly meant the percentage by which the read-out fell short of the control. On to `COC(=O)c1ccc(Cl)cc1NC(=O)c1ccc(OC)cc1`, for which the inhibition is 18.2% (active).
As to `O=C(O)c1ccccc1NC(=O)c1ccccc1C(=O)O`, the result was inactive.
Same read-out and setting: next, `COc1ccc(NC(=O)c2ccc(Cl)cc2C(=O)O)cc1`: “inactive”.
With `COc1ccc2c(c1)CN(c1cc(Cl)ccc1C(=O)O)C2=O`, the outcome was inactive.
`COc1ccc(C(=O)NC(CC(=O)O)c2ccccc2)cc1` (stereo not drawn): the inhibition is 4% (inactive).
`CC1(c2ccc(C(=O)Nc3cc(Cl)ccc3C(=O)O)cc2)CC1`: the outcome was inactive.
With `CCCc1ccc(C(=O)Nc2cc(Cl)ccc2C(=O)O)cc1`, the inhibition was 16.8% (active).
Still for that read-out and setting: next, `N#Cc1ccccc1NC(=O)Cn1sc2ccccc2c1=O`: 10.9% (active).
Turning to `CC(C(=O)Nc1ccccc1)n1sc2ccccc2c1=O` (stereo not drawn), the inhibition is 9.6% (inactive).
The same measure, in the same setting: next, `N#Cc1ccc2c(=O)n(-c3ccccc3)sc2c1`: 54% (active); `COc1ccc(C(=O)Nc2cc(Cl)ccc2C(=O)O)cc1OC`: 20.1% (active); `COc1ccc(C(=O)Nc2cc(C(F)(F)F)ccc2C(=O)O)cc1`: 10.5% (active).
Consider `O=C(c1ccccc1)n1sc2ccccc2c1=O`, for which the result was inactive.
Turning to `O=C1c2cc(Br)ccc2S(=O)N1c1ccccc1` (stereo not drawn), the result was inactive.
In the case of `CN(C)c1ccc(C(=O)Nc2cc(Cl)ccc2C(=O)O)cc1`, the result was inactive.
For the compound `O=c1c(O)c(-c2ccc(O)c(O)c2)oc2cc(O)cc(O)c12`, the inhibition is 68.9% (active).
In the case of `COc1ccc2c(=O)n(-c3ccccc3)sc2c1`, the outcome was inactive.
Regarding `O=C(Nc1cc(Cl)ccc1C(=O)O)c1cocn1`, the outcome was inactive.
As for `COc1ccc(C(=O)Nc2ccccc2C(=O)O)cc1`, the outcome was inactive.
Turning to `O=C(O)c1ccc(Cl)cc1NC(=O)c1coc2ccccc12`, the outcome was inactive.
Regarding `CC(=O)Nc1ccc2c(=O)n(-c3ccccc3)sc2c1`, the outcome was inactive.
Consider `Cc1ccccc1-n1sc2cc(F)ccc2c1=O`, for which the outcome was inactive.
As to `O=C1c2cccc(Br)c2SCN1c1ccccc1`, the inhibition was 5.5% (inactive).
As to `COc1ccc(-n2sc3ccccc3c2=O)cc1`, the outcome was inactive.
Regarding `Cc1ccc(-n2sc3ccccc3c2=O)cc1`, the inhibition was 26.1% (active).
Still for that read-out and setting: next, `O=c1c2ccccc2sn1-c1ccccc1F`: 28.9% (active).
For `COc1ccc(C(=O)Nc2ccccc2-c2nn[nH]n2)cc1`, the outcome was inactive.
As to `O=c1c2ccc(F)cc2sn1Cc1ccccc1`, the inhibition was 56.1% (active).
Still for that read-out and setting: next, `N#Cc1ccc2sn(-c3ccccc3)c(=O)c2c1`: 4.3% (inactive); `Cc1ccc(-n2sc3cc(F)ccc3c2=O)c(C)c1`: 55.6% (active).
As to `O=C(Cn1sc2ccccc2c1=O)Nc1ccccc1Cl`, the result was inactive.
On the same count and under the same terms, next, `CCc1ccc(C(=O)Nc2cc(Cl)ccc2C(=O)O)cc1`: “inactive”.
As to `O=C(Nc1cc(Cl)ccc1C(=O)O)c1ccc(OC(F)(F)F)cc1`, the inhibition is 13.1% (active).
With `COC(=O)c1ccc(Cl)cc1NC(=O)c1ccccc1OC`, the result was inactive.
Still for that read-out and setting: for `COc1ccc(NC(=O)Cn2sc3ccccc3c2=O)cc1` the value was “inactive”; for `CCCCCCCC(=O)Nc1cc(Cl)ccc1C(=O)O`, “inactive”.
`O=C(Nc1cc(Cl)ccc1C(=O)O)c1ccc(C2CCCC2)cc1`: the inhibition was 21.1% (active).
With `O=c1c2cc([N+](=O)[O-])ccc2sn1-c1ccccc1`, the inhibition was 11.4% (active).
